# Measured values taken from ChEMBL document CHEMBL1124606, “Benzo- and pyrido-1,4-oxazepin-5-ones and -thiones: synthesis and structure-activity relationships of a new series of H1 antihistamines” (1989).
# Legend:
# [1] = biological target: Histamine H1 receptor (Cavia porcellus) (UniProt P31389); test: Histamine induced lethality, at 30-min pretreatment time of 3 mg/kg i.p. in guinea pigs.; type: functional, organism-based; parameters: dose 3 mg/kg; conditions: at 3 mg/kg
# [2] = test system: Cavia porcellus; test: Histamine induced lethality, at 30-min pretreatment time when 30 mg/kg compound was administered intra peritoneally in guinea pigs; type: functional
# [3] = test system: Cavia porcellus; test: Histamine induced lethality, at 60-min pretreatment time when 1 mg/kg compound was administered perorally in guinea pigs; type: functional; conditions: route oral
# [4] = test system: Cavia porcellus; test: Histamine induced lethality, at 60-min pretreatment time when 30 mg/kg compound was administered perorally in guinea pigs; type: functional; conditions: route oral
# [5] = test system: Cavia porcellus; test: Histamine induced lethality, at 60-min pretreatment time when 3 mg/kg compound was administered perorally in guinea pigs; type: functional; conditions: route oral
# [6] = species on record: Cavia porcellus; test: Effective dose that protects guinea pigs against histamine induced lethality at 6 hours pretreatment time; type: functional
# In short: (§1)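 Survival at 24 h after challenge was scored as protection. Groups of 5–10 animals per treatment; ED50 was calculated by the Litchfield–Wilcoxon method or by computer probit analysis.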
# [7] = species on record: Cavia porcellus; test: Effective dose that protects guinea pigs against histamine induced lethality, at 1 hour pretreatment time; type: functional; in short: as §1
# [8] = biological target: Histamine H1 receptor (Cavia porcellus) (UniProt P31389); test: Histamine induced lethality, at 60-min pretreatment time of 0.1 mg/kg p.o. in guinea pigs.; type: functional, organism-based; parameters: dose 0.1 mg/kg; conditions: at 0.1 mg/kg
# [9] = test system: Cavia porcellus; test: Histamine induced lethality, at 60-min pretreatment time when 0.3 mg/kg compound was administered perorally in guinea pigs; type: functional; conditions: route oral
# [10] = test system: Felis catus; test: The compound dose required to elicit marked cortical slowing and spindling, when administarted intra venously in cats; type: functional
# In short: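 Cats given test compound iv (0.001-20 mg/kg), with spontaneous EEG inspected after each dose for cortical slowing, synchrony and spindle-type activity. The sedative dose was the one producing marked slowing and spindling (synchrony). Values are mean ± SD over the number of experiments per compound.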
# Sequence of Histamine H1 receptor (Cavia porcellus) (P31389 whole entry): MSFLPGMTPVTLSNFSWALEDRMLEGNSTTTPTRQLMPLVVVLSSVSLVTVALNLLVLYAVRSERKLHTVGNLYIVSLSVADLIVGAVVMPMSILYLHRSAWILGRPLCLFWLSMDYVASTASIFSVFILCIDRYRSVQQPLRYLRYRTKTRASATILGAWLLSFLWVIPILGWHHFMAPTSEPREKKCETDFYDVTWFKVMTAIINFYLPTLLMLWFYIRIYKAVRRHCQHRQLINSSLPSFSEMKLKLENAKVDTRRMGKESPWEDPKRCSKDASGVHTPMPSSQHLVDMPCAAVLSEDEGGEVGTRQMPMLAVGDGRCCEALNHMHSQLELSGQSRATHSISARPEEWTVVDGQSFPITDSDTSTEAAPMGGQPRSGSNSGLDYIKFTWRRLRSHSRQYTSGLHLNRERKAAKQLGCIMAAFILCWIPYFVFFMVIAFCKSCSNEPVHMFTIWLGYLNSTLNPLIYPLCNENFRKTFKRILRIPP
smiles,measurement,setting,value
CN1CCN(CCC2CN(C)C(=S)c3cccnc3O2)CC1 (stereo not given),Survival,[1],0%
same,survival at 30 mg/kg,[2],100%
CCN(C)CCC1CN(C)C(=S)c2cccnc2O1 (stereo not given),survival at 1 mg/kg,[3],0%
same,survival at 30 mg/kg,[4],100%
same,survival at 3 mg/kg,[5],60%
CN(C)CCC1CN(C)C(=S)c2cc3ccccc3nc2O1 (stereo not given),ED50,[6],2.9 mg/kg
same,ED50,[7],0.1 mg/kg
same,Survival,[8],67%
same,survival at 0.3 mg/kg,[9],100%
CN(C)CCC1CN(C)C(=O)c2cc(Cl)ccc2O1 (stereo not given),survival at 1 mg/kg,[3],33%
same,survival at 3 mg/kg,[5],40%
same,survival at 0.3 mg/kg,[9],0%
COc1ccc(CCN(C)CCC2CN(C)C(=S)c3cccnc3O2)cc1 (stereo not given),survival at 30 mg/kg,[4],100%
same,survival at 3 mg/kg,[5],33%
CN1CC(CCN2CCC2)Oc2ccc(Cl)cc2C1=S (stereo not given),ED50,[7],0.12 mg/kg
same,Survival,[8],40%
same,survival at 0.3 mg/kg,[9],100%
CN(C)CCC1CN(C)C(=S)c2cc([N+](=O)[O-])ccc2O1 (stereo not given),survival at 3 mg/kg,[5],67%
same,survival at 0.3 mg/kg,[9],33%
CN(C)CCOc1ncccc1C(=S)N(C)C,survival at 30 mg/kg,[2],0%
CN(C)CCC1CN(C)C(=O)c2c(Cl)cncc2O1 (stereo not given),survival at 30 mg/kg,[2],0%
Cc1ccc2c(n1)OC(CCN(C)C)CN(C)C2=S (stereo not given),ED50,[6],> 2 mg/kg
same,ED50,[7],0.06 mg/kg
same,Survival,[8],80%
same,survival at 0.3 mg/kg,[9],100%
CN(C)CCC1CN(C)C(=O)c2cnc3ccccc3c2O1 (stereo not given),survival at 30 mg/kg,[2],33%
CCN1CC(CCN(C)C)N(C)c2ccccc2C1=O (stereo not given),survival at 30 mg/kg,[2],0%
CN1CC(CCn2ccnc2)Oc2ncccc2C1=S (stereo not given),Survival,[1],0%
same,survival at 30 mg/kg,[2],100%
CNCCC1CN(C)C(=S)c2cccnc2O1 (stereo not given),survival at 30 mg/kg,[4],100%
same,survival at 3 mg/kg,[5],0%
same,Dose,[10],>20 mg/kg
CN1CC(CC[N+](C)(C)C)Oc2ncccc2C1=S (stereo not given),Survival,[1],0%
same,survival at 30 mg/kg,[2],100%
COc1ccc(CN(C)CCC2CN(C)C(=S)c3cccnc3O2)cc1 (stereo not given),survival at 1 mg/kg,[3],0%
same,survival at 3 mg/kg,[5],67%
CN(C)CCCC1CN(C)C(=O)c2cccnc2O1 (stereo not given),Survival,[1],0%
same,survival at 30 mg/kg,[2],100%
CC(CN(C)C)C1CN(C)C(=O)c2cccnc2O1 (stereo not given),Survival,[1],0%
same,survival at 30 mg/kg,[2],67%
CN(C)CCC1CN(C)C(=S)c2ccncc2O1 (stereo not given),survival at 1 mg/kg,[3],100%
same,survival at 0.3 mg/kg,[9],0%
CN(C)CCC1CN(C)C(=S)c2cc(Br)cnc2O1 (stereo not given),ED50,[6],2 mg/kg
same,ED50,[7],0.05 mg/kg
same,Survival,[8],100%
CC(=O)Nc1ccc2c(c1)C(=S)N(C)CC(CCN(C)C)O2 (stereo not given),survival at 3 mg/kg,[5],100%
same,survival at 0.3 mg/kg,[9],0%
CN1CC(CCN2CC=CC2)Oc2ncccc2C1=S (stereo not given),survival at 1 mg/kg,[3],0%
same,survival at 3 mg/kg,[5],100%
CN1CC(CCN2CCOCC2)Oc2ccccc2C1=S (stereo not given),survival at 30 mg/kg,[2],50%
CN1CC(CCN(Cc2ccccc2)Cc2ccccc2)Oc2ncccc2C1=S (stereo not given),survival at 30 mg/kg,[2],0%
CN(C)CCC1CN(C)C(=S)c2cc(Br)ccc2O1 (stereo not given),survival at 1 mg/kg,[3],0%
same,survival at 30 mg/kg,[4],100%
same,survival at 3 mg/kg,[5],67%
CN(CCC1CN(C)C(=S)c2cccnc2O1)Cc1ccccc1 (stereo not given),survival at 1 mg/kg,[3],0%
same,survival at 3 mg/kg,[5],100%
CCN(CC)CCC1CN(C)C(=S)c2cc(Cl)cnc2O1 (stereo not given),ED50,[7],0.39 mg/kg
same,survival at 3 mg/kg,[5],100%
same,survival at 0.3 mg/kg,[9],20%
CC(CN(C)C)C1CN(C)C(=S)c2cccnc2O1 (stereo not given),Survival,[1],0%
same,survival at 30 mg/kg,[2],100%
CN(C)CC1CN(C)C(=S)c2cccnc2O1 (stereo not given),survival at 30 mg/kg,[2],0%
CN(C)CCC1CN(C)C(=O)c2cnc3cc(C(F)(F)F)ccc3c2O1 (stereo not given),Survival,[1],0%
same,survival at 30 mg/kg,[2],100%
CCCCN(CCCC)CCC1CN(C)C(=S)c2cccnc2O1 (stereo not given),Survival,[1],33%
same,survival at 30 mg/kg,[2],100%
CN(C)CCC1CN(C)C(=O)c2c(cncc2N(C)C)O1 (stereo not given),survival at 30 mg/kg,[2],0%
CN1CC(CCN2CCCCC2)Oc2ncccc2C1=S (stereo not given),Survival,[1],0%
same,survival at 30 mg/kg,[2],100%
CN1CC(CCN2CCOCC2)Oc2ncccc2C1=S (stereo not given),Survival,[1],0%
same,survival at 30 mg/kg,[2],100%
CN1CC(CCN2CCC2)Oc2ncccc2C1=S (stereo not given),ED50,[6],1 mg/kg
same,ED50,[7],0.04 mg/kg
same,Survival,[8],100%
CC(CC1CN(C)C(=O)c2cccnc2O1)N(C)C (stereo not given),Survival,[1],0%
same,survival at 30 mg/kg,[2],100%
CN1CC(CCNC2CCC2)Oc2ncccc2C1=S (stereo not given),survival at 30 mg/kg,[2],0%
CCN(CC)CCC1CN(C)C(=S)c2cccnc2O1 (stereo not given),survival at 1 mg/kg,[3],33%
same,survival at 3 mg/kg,[5],67%
CN1CC(CCNC2CC2)Oc2ncccc2C1=S (stereo not given),survival at 30 mg/kg,[2],0%
